Source: ChEMBL document CHEMBL3425447, “Discovery of Orally Available Runt-Related Transcription Factor 3 (RUNX3) Modulators for Anticancer Chemotherapy by Epigenetic Activation and Protein Stabilization” (J Med Chem, 2015)

Legend:
[1] = system: C2C12; assay: Induction of RUNX transcriptional activation in mouse C2C12-6xOSE2 cells at 1 uM after 24 hrs by luciferase reporter assay relative to FGF-2; assay type: functional
Summary of the method: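 C2C12-6xOSE stable cells grown in DMEM with 10% FBS at 37°C, 5% CO2. Seeded at 1 × 10^4 cells/well; next day treated with compound or FGF-2 (1 µM each). After 24 h, luciferase measured with Bright-Glo. Activity expressed as percent of the FGF-2 positive-control response.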

[2] = system: MDA-MB-231; assay: Growth inhibition of human MDA-MB-231 cells after 5 days by sulforhodamine B assay; assay type: functional; conditions: MDA-MB-231, 120 h
[3] = system: NCI-H23; assay: Growth inhibition of human NCI-H23 cells after 5 days by sulforhodamine B assay; assay type: functional; conditions: NCI-H23, 120 h
[4] = target: Histone deacetylase; assay: Inhibition of HDAC in human HeLa cell nuclear extract using Fluor de Lys as substrate incubated with compound for 30 mins by microtiter-plate reading flourimeter analysis; assay type: protein assay
[5] = system: ACHN; assay: Growth inhibition of human ACHN cells after 5 days by sulforhodamine B assay; assay type: functional; conditions: 120 h
[6] = Growth inhibition of human NUGC3 cells after 5 days by sulforhodamine B assay; assay type: functional; conditions: NUGC-3, 120 h
[7] = Growth inhibition of human PC3 cells after 5 days by sulforhodamine B assay; assay type: functional; conditions: PC-3, 120 h
[8] = Growth inhibition of human HCT15 cells after 5 days by sulforhodamine B assay; assay type: functional; conditions: HCT-15, 120 h

SMILES | Activity [1] | GI50 [2] | GI50 [3] | IC50 [4] | GI50 [5] | GI50 [6] | GI50 [7] | GI50 [8]
O=C(/C=C/c1cccn(Cc2cccnc2)c1=O)NO | 32.3% | 10 µM | 6.7 µM | 0.3 µM | 4.16 µM | 5.94 µM | 5.33 µM | 7.51 µM
COc1cccc(CCn2cccc(/C=C/C(=O)NO)c2=O)c1 | 53.8% | 6.94 µM | 5.06 µM | 0.07 µM | 2.93 µM | 2.91 µM | 5.87 µM | > 10 µM
O=C(/C=C/c1cccn(Cc2ccncc2)c1=O)NO | 69.1% | 4.92 µM | 3.01 µM | 0.42 µM | 9.49 µM | 9.19 µM | 9.17 µM | > 10 µM
O=C(CCCCCCC(=O)Nc1ccccc1)NO [VORINOSTAT] | 80.2% |  |  |  |  |  |  | 
O=C(/C=C/c1cccn(Cc2cccc(Br)c2)c1=O)NO | 91.6% | 3.07 µM | 3.04 µM | 0.38 µM | 3.03 µM | 2.78 µM | 4.84 µM | 2.73 µM
CC(C)(C)c1ccc(CCCn2cccc(/C=C/C(=O)NO)c2=O)cc1 | 34.4% | 2.23 µM | 1.78 µM | 0.38 µM | 1.83 µM | 1.31 µM | 1.48 µM | 1.42 µM
O=C(/C=C/c1cccn(Cc2ccc(Br)cc2)c1=O)NO | 99.2% | 2.49 µM | 3 µM | 0.1 µM | 1.48 µM | 2.11 µM | 1.88 µM | 4.31 µM
CCOc1cccc(CCn2cccc(/C=C/C(=O)NO)c2=O)c1 | 76.9% | 1.74 µM | 1.81 µM | 0.12 µM | 0.94 µM | 1.42 µM | 1.34 µM | 0.92 µM
O=C(/C=C/c1cccn(Cc2ccccc2Br)c1=O)NO | 86% | 1.59 µM | 2.3 µM | 0.19 µM | 1.53 µM | 1.66 µM | 2.88 µM | 2.4 µM
CC(C)(C)c1ccc(Cn2cccc(/C=C/C(=O)NO)c2=O)cc1 | 46.4% | 2.59 µM | 2.81 µM | 0.09 µM | 2.8 µM | 1.82 µM | 3.04 µM | 2.4 µM
O=C(/C=C/c1cccn(Cc2ccccn2)c1=O)NO | 35.6% | > 10 µM | > 10 µM | 0.46 µM | 6.44 µM | > 10 µM | 10.2 µM | > 10 µM
CCc1ccc(Cn2cccc(/C=C/C(=O)NO)c2=O)cc1 | 74.3% | 3.68 µM | 2.35 µM | 0.1 µM | 1.54 µM | 1.67 µM | 2.07 µM | 1.86 µM
O=C(/C=C/c1cccn(CCCc2ccc(Br)cc2)c1=O)NO | 53.8% | 4.38 µM | 4.88 µM | 0.21 µM | 4.19 µM | 4.02 µM | 3.97 µM | 7.45 µM
CCOc1ccccc1CCn1cccc(/C=C/C(=O)NO)c1=O | 30.9% | 3.89 µM | 4.92 µM | 0.32 µM | 3.59 µM | 3.92 µM | 4.92 µM | 6.06 µM
CCc1ccccc1Cn1cccc(/C=C/C(=O)NO)c1=O | 52.3% | 6.95 µM | 4.96 µM | 0.23 µM | 3.24 µM | 5.41 µM | 5.02 µM | 3.93 µM
O=C(/C=C/c1cccn(CCCc2cccnc2)c1=O)NO | 30% | > 10 µM | 5.21 µM | 0.57 µM | > 10 µM | > 10 µM | > 10 µM | > 10 µM
